The values that follow come from ChEMBL document CHEMBL1144497 (Bioorg Med Chem, 2007).

Data set [1] can be described thus: Solubility in sodium phosphate buffer at pH 7.4. The class given is physicochemical.
A short description of data set [2]: Solubility in oil. Format: physicochemical.
The target of another data set is T1, Liver carboxylesterase 1 (Homo sapiens, UniProt P23141).
T1 sequence (P23141 whole entry): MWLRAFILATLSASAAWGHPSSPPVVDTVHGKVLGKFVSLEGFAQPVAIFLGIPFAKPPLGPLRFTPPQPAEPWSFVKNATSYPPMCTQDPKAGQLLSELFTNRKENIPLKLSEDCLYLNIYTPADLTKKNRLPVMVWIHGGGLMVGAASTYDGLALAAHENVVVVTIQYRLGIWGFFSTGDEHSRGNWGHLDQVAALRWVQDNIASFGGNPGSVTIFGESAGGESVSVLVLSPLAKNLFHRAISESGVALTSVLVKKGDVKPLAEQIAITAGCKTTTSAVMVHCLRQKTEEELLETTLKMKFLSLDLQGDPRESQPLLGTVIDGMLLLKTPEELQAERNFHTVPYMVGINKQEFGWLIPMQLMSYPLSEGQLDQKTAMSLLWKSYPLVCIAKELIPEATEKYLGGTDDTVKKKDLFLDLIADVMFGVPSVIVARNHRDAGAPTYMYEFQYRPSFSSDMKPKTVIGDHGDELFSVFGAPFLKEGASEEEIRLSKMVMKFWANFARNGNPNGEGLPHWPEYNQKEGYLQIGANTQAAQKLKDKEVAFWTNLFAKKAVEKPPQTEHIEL
Kind of data set: Activity of human recombinant carboxylesterase 1 assessed as AUDA hydrolysis. The arrangement: scale not given: the % may be the effect or the level left.

A further data set addresses T2, Cocaine esterase (Homo sapiens, UniProt O00748).
T2 sequence (O00748 whole entry): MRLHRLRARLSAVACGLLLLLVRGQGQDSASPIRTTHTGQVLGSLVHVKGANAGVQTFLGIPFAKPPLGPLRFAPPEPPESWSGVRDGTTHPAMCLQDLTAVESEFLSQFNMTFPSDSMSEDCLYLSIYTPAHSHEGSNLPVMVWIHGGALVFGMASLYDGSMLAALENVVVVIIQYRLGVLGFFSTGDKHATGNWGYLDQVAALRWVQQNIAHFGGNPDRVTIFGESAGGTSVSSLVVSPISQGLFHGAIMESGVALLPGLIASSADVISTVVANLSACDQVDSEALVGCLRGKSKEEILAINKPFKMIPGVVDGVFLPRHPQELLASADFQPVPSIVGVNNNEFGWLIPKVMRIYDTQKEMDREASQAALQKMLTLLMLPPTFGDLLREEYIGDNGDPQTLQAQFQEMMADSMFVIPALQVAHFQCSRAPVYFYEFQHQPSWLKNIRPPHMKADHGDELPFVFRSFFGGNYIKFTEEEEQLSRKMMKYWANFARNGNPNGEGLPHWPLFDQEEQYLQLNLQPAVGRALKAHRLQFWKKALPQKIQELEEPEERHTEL
The data set can be described thus: Activity of human recombinant carboxylesterase 2 assessed as AUDA hydrolysis. Also noted: concentration or dose not given beside the values. The essentials:
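Ester (100 μM) was incubated with purified baculovirus-expressed human carboxylesterase (hCE-1 or hCE-2, 5 μg; 333 nM) in 0.1 M sodium phosphate pH 7.4 at 37°C. Sampling was at 0, 30 and 60 min, with 60 min reported. Percent free acid (AUDA) formed was measured by LC-MS/MS. Values are averages of three separate measurements.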

In data set [3] the test system is Mus musculus. The data set can be described thus: Cmax in Swiss Webster mouse at 5 mg/kg, po. Particulars: in vivo. Format: ADME, organism-based. The arrangement: dose 5 mg/kg, route oral. The essentials: (§1)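 Male Swiss Webster mice, 7 weeks old, dosed by oral gavage at 5 mg/kg in olive oil. AUDA was measured in blood by LC-MS/MS. Cmax, AUC to terminal time and T1/2 were calculated from AUDA blood concentrations.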

For data set [4], the system named is Mus musculus. The data set can be described thus: AUC in Swiss Webster mouse at 5 mg/kg, po. The following applies: in vivo. Also noted: dose 5 mg/kg, route oral. Format: ADME, organism-based, Plasma. The essentials:
as §1

Data set [5] relates to Mus musculus. The data set can be described thus: Half life in Swiss Webster mouse at 5 mg/kg, po. The class given is ADME, organism-based. Also noted: dose 5 mg/kg, route oral. The following applies: in vivo.
Data set [6] addresses T3, Bifunctional epoxide hydrolase 2 (Homo sapiens, UniProt P34913).
T3 sequence (P34913 whole entry): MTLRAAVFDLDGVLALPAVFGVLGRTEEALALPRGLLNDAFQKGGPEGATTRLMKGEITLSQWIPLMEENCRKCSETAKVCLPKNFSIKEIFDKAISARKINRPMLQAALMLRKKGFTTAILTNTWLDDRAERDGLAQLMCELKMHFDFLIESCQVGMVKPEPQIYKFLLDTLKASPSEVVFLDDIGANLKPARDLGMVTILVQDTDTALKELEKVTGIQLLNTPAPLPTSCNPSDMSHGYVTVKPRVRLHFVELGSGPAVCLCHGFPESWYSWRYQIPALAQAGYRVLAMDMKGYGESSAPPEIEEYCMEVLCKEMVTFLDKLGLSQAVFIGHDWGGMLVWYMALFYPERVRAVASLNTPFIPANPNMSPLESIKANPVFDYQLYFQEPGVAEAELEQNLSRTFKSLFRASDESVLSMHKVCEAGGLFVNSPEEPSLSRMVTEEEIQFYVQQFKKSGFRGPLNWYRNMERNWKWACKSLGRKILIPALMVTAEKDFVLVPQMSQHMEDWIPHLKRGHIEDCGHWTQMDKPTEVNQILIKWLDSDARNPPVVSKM
Kind of data set: Inhibition of human soluble epoxide hydrolase by fluorescent based assay.

The target of data set [7] is T4, Bifunctional epoxide hydrolase 2 (Mus musculus, UniProt P34914).
T4 sequence (P34914 whole entry): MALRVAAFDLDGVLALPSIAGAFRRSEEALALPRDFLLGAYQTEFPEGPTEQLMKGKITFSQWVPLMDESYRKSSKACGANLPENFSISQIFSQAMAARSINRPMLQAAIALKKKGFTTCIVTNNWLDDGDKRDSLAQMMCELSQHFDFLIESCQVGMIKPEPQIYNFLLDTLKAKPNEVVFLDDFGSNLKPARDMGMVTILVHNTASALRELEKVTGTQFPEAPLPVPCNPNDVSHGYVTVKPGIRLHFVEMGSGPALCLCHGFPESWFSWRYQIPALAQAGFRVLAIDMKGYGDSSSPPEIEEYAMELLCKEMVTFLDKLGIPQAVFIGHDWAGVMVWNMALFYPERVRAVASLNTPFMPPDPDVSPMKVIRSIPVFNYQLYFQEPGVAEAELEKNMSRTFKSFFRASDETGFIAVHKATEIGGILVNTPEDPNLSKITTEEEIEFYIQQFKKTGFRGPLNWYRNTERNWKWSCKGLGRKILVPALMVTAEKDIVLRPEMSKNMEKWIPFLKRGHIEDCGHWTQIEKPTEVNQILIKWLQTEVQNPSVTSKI
Kind of data set: Inhibition of mouse soluble epoxide hydrolase by spectrometric based assay.

In data set [8] the target is T3, Bifunctional epoxide hydrolase 2. The data set can be described thus: Inhibition of human soluble epoxide hydrolase by spectrometric based assay.

Structures are written as SMILES. ≈ marks a conversion by molar mass, not a printed value.

For `O=C(O)CCCCCCCCCCCNC(=O)NC12CC3CC(CC(C3)C1)C2`, the results for the solubility in [1] and in data set [2] were 35 µg/mL (≈ 89.2 µM) and 5000 µg/mL (≈ 12700 µM), respectively. Also, the Activity on Liver carboxylesterase 1 and at Cocaine esterase was 100% in each case. Further, in the data set on Mus musculus [3], the Cmax came to 26.9 ng/mL. The AUC in the data set with Mus musculus [4] amounted to 87 ng·h/mL. In the data set with Mus musculus [5], this compound yielded a t1/2 of 2.3 h.
In the case of `CCCCOC(=O)CCCCCCCCCCCNC(=O)NC12CC3CC(CC(C3)C1)C2`, the values for the solubility in [1] and in data set [2] were 5 µg/mL (≈ 11.1 µM) and 25000 µg/mL (≈ 55700 µM), respectively. For the same compound, the Activity on Liver carboxylesterase 1 is 41%; on Cocaine esterase it was 39%. This compound had a Cmax with Mus musculus [3] of 39.5 ng/mL. This compound also registered an AUC in the data set on Mus musculus [4] of 96 ng·h/mL.
Consider `CCOC(=O)CCCCCCCCCCCNC(=O)NC12CC3CC(CC(C3)C1)C2`, for which, in data set [6], the IC50 is 1.6 nM.
The compound `C#CCOC(=O)CCCCCCCCCCCNC(=O)NC12CC3CC(CC(C3)C1)C2` returned an IC50 in [6] of 1.8 nM.
`CCCCCCCCC(NC(=O)CCCCCCCCCCCNC(=O)NC12CC3CC(CC(C3)C1)C2)C(=O)N[C@H]1O[C@@H](CO)[C@H](O)[C@@H](O)[C@@H]1O` (stereo partly drawn): the values for the solubility in data set [1] and in [2] were 38 µg/mL (≈ 52.6 µM) and 2000 µg/mL (≈ 2770 µM), respectively. The values for the IC50 in [7], in data set [8] and in data set [6] were 50 nM, 100 nM and 7.5 nM, respectively.
`COC(=O)CCCCCCCCCCCNC(=O)NC12CC3CC(CC(C3)C1)C2` yielded an IC50 in data set [6] of 2.3 nM.
The same measure, in the same setting: next, `CCCOC(=O)CCCCCCCCCCCNC(=O)NC12CC3CC(CC(C3)C1)C2`: 1 nM.
For the compound `CC(C)COC(=O)CCCCCCCCCCCNC(=O)NC12CC3CC(CC(C3)C1)C2`, the solubility was 1.7 µg/mL (≈ 3.79 µM) in [1] and 17000 µg/mL (≈ 37900 µM) in data set [2]. Further, the Activity on Liver carboxylesterase 1 is recorded as 55%; on Cocaine esterase, 33%. The same compound registered a Cmax in the data set with Mus musculus [3] of 42.9 ng/mL. Besides, the AUC with Mus musculus [4] stood at 110 ng·h/mL. In data set [6], half-maximal inhibition (IC50) required 1.2 nM.
In data set [6], `O=C(NCCCCCCCCCCCC(=O)OCc1ccccc1)NC12CC3CC(CC(C3)C1)C2` returned an IC50 of 2 nM.
With `CCC(C)OC(=O)CCCCCCCCCCCNC(=O)NC12CC3CC(CC(C3)C1)C2` (stereo not drawn), the solubility stood at 5 µg/mL (≈ 11.1 µM) in [1] and 27000 µg/mL (≈ 60200 µM) in [2]. For the same compound, the Activity at Cocaine esterase came to 26%. For the same compound, the Cmax in the data set with Mus musculus [3] was 13.1 ng/mL. Moreover, the AUC with Mus musculus [4] was determined as 47 ng·h/mL. This compound also yielded a t1/2 in the data set with Mus musculus [5] of 3.8 h. Further, in [6], inhibition was half-maximal at 0.7 nM (IC50).
Turning to `O=C(CCCCCCCCCCCNC(=O)NC12CC3CC(CC(C3)C1)C2)NCC(=O)N[C@H]1O[C@@H](CO)[C@H](O)[C@@H](O)[C@@H]1O`, the IC50 worked out at 50 nM in [7], 220 nM in data set [8] and 7.6 nM in data set [6].
In the case of `C=CCOC(=O)CCCCCCCCCCCNC(=O)NC12CC3CC(CC(C3)C1)C2`, inhibition in data set [6] was half-maximal at 1 nM (IC50).
In turn, `CS(=O)(=O)NC(=O)CCCCCCCCCCCNC(=O)NC12CC3CC(CC(C3)C1)C2` returned a solubility in data set [1] of 10 µg/mL (≈ 21.3 µM).
In the case of `O=C(NCCCCCCCCCCCC(=O)OC12CC3CC(CC(C3)C1)C2)NC12CC3CC(CC(C3)C1)C2`, the IC50 came to 50 nM in data set [7], 230 nM in data set [8] and 1.5 nM in data set [6].
Turning to `CC(C)OC(=O)CCCCCCCCCCCNC(=O)NC12CC3CC(CC(C3)C1)C2`, the results for the solubility in data set [1] and in data set [2] were 7 µg/mL (≈ 16.1 µM) and 12000 µg/mL (≈ 27600 µM), respectively. In addition, the results for the Activity at Liver carboxylesterase 1 and at Cocaine esterase were 72% and 39%, respectively. Further, the Cmax in the data set with Mus musculus [3] stood at 29.6 ng/mL. In the data set with Mus musculus [4], this compound came in with an AUC of 84 ng·h/mL. Further, in the data set with Mus musculus [5], the t1/2 amounted to 1.9 h. In [6], this compound displayed an IC50 of 1.1 nM.

As usually defined, the solubility is the dissolved amount per volume that the medium holds. A word on the Cmax: it is the maximum level reached in the sampled fluid or tissue. By AUC is commonly meant the area under the concentration-time curve, a measure of exposure. As usually defined, the IC50 is the midpoint of a concentration-inhibition curve.
